Test results: PubChem BioAssay
Calls of active or inactive are those of the source. Unless noted, no stated cut-off is given here; in the data, active means inhibition above about 30%; inactive means the rest.

Key:
[1] = Her2 expression decrease, cell viability multiplex – SKBR3 breast tumor cells, AlphaScreen, ATP viability, primary screen (AID 461;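 active means Her2 level under about 52% in both replicate screens, with viability over 70% of control, limit read from the data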;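 on Her2 level: lower value means less Her2 protein in the cells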;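 on viability: percent of carrier control wells set as 100% viability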); conditions: SKBR3 Her2 protein level, 18-24 h, measured here: SKBR3 viability, ATP luminescence, at 10 µM
[2] = molecular target: Receptor tyrosine-protein kinase erbB-2 (Homo sapiens) (UniProt P04626); assay: as above; conditions: 18-24 h, at 10 µM, stronger effect = lower value
Sequence of Receptor tyrosine-protein kinase erbB-2 (Homo sapiens) (P04626 whole entry, looked up): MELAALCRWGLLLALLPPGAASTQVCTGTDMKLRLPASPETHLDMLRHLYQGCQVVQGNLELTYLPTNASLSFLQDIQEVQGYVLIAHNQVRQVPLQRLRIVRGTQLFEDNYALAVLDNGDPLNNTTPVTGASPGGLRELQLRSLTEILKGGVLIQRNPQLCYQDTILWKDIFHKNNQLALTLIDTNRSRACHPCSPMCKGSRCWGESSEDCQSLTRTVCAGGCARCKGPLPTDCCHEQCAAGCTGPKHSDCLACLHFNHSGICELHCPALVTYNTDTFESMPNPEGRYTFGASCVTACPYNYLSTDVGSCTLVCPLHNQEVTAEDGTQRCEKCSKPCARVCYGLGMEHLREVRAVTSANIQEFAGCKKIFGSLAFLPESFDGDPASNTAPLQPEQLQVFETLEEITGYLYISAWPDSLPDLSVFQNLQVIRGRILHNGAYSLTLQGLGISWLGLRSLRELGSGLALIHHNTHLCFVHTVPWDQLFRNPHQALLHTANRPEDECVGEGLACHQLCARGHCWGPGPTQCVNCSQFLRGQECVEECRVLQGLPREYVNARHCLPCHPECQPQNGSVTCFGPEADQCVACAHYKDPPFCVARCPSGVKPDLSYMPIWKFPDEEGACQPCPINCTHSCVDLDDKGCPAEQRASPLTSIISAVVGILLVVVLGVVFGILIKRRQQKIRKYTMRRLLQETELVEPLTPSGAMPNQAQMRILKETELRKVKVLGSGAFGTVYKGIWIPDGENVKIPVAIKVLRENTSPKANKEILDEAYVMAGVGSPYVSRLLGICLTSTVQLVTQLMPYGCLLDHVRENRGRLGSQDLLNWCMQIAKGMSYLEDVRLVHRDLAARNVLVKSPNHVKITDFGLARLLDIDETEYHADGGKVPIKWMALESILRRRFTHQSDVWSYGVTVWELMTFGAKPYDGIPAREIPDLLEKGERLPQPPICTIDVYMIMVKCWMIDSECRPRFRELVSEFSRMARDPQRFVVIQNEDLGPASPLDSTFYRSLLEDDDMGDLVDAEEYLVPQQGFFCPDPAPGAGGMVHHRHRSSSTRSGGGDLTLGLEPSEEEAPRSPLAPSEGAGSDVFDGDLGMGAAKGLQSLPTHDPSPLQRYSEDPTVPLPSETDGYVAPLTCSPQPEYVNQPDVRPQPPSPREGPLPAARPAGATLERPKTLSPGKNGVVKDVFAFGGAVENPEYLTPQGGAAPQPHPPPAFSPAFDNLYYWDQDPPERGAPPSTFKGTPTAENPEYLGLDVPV

[3] = reduced viability of SK-BR-3 breast cancer cells – cell-based, 24 h, human, pilot screen (AID 572;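 active means viability at or below 10% of carrier control in both of two separate runs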;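 further: compound exposure lasted between 18 and 24 h rather than exactly 24 h; 100% = carrier-treated control wells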); conditions: SK-BR-3 viability, CellTiter-Glo luminescence, at 10 µM, stronger effect = lower value
[4] = HUVEC growth inhibition – cell-based, human, primary screen (AID 575;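 active means viability at or below 30% in both replicate assays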;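 further: 100% = median of untreated cell wells with 0.1% DMSO on each plate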); conditions: HUVEC proliferation, CellTiter-Glo luminescence, 72 h; at 10 µM; stronger effect = lower value
Summary of the method: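 System: primary human umbilical vein endothelial cells; Quantity: 1250 endothelial cells in each well; Buffer or medium: supplemented EBM, 2% fetal bovine serum; Doses: one dose, 10 µM final, 0.1% DMSO; Incubation: 72 h compound incubation; Technique: ATP-based CellTiter-Glo luminescent read; Evaluation: percent of median DMSO-control luminescence; Controls: vehicle and MePR control wells.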

[5] = H69AR cell proliferation blockers – human, duplicate replicates, primary screen (AID 580;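 active means viability at or under a set limit in both replicates, limit being median viability minus 3 SD, cut at about 48% in these data, passing the limit was not always enough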;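 further: 100% = mean luminescence of untreated wells and 0% = no signal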); conditions: H69AR lung tumor cells viability, ATP luminescence, 72 h; at 10 µM; stronger effect = lower value
[6] = MRP1 drug-resistance reversers in H69AR cells – cell-based, doxorubicin co-treatment, pilot screen (AID 601;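 active means viability loss from added drug above about 55%, and viability with drug at most 40%, in both replicates, limit read from the data, passing the limit was not always enough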); conditions: CellTiter-Glo, 72 h, at 10 µM; for differential viability (reversal): stronger effect = higher value
[7] = yeast transport mutant growth inhibition pilot in 384-well plates, post-Golgi transport modulator project (AID 636; in the data active means inhibition above about 31%); conditions: absorbance 615 nm, about 18 h, stronger effect = higher value
[8] = growth suppression of yeast trafficking mutant, preliminary HTS, modulators of trafficking downstream of Golgi apparatus project, 1536-format plate, OD 615 nm (AID 637); conditions: yeast transport mutant growth, absorbance 615 nm, 18 h; stronger effect = higher value
[9] = H69AR cells + 2 uM doxorubicin, measured here: viability with 2 uM doxorubicin, stronger effect = lower value
[10] = H69AR cells, compound alone cytotoxicity

| Compound | viability [1] [%] | Her2 level [2] | viability [3] | viability [4] | viability [5] | differential viability (reversal) ([6]; H69AR cells + 2 uM doxorubicin) | viability [6, 9] [%] | viability [6, 10] [%] | inhibition [7] | inhibition [8] |
| --- | --- | --- | --- | --- | --- | --- | --- | --- | --- | --- |
| CCCCNC(=O)CN(C1CCCCC1)S(C)(=O)=O | 104 | 107% (inactive) | 104% (inactive) | 101% (inactive) | 103% (inactive) | 11% (inactive) | 92.4 | 103 | -4.47% (inactive) | -0.16% (inactive) |
| COc1ccc(Br)cc1C(=O)Nc1nnn(C)n1 | 81.5 | 106% (inactive) | 81.5% (inactive) | 106% (inactive) | 104% (inactive) | 10.9% (inactive) | 93.2 | 104 | 3.95% (inactive) | 30.5% (active) |
| Nc1nc(-n2cnnc2)nn1-c1ccccc1 | 92 | 116% (inactive) | 92% (inactive) | 85.6% (inactive) | 101% (inactive) | 11.4% (inactive) | 89.9 | 101 | 0.13% (inactive) | -8.5% (inactive) |
| CCc1cc(=O)oc2c(CN3CCN(C)CC3)c(O)c(Cl)cc12 | 107 | 93.5% (inactive) | 107% (inactive) | 92.6% (inactive) | 98.4% (inactive) | 6.53% (inactive) | 91.8 | 98.4 | -2.5% (inactive) | -3.61% (inactive) |
| Cc1csc2nc(CNC(=O)c3ccco3)cn12 | 86 | 102% (inactive) | 86% (inactive) | 95.6% (inactive) | 112% (inactive) | 13.9% (inactive) | 98.5 | 112 | -1.2% (inactive) | -4.35% (inactive) |
| CCOC(=O)N1CCN(C(=O)c2ccc3c(=O)n(CCc4ccccc4)c(=O)[nH]c3c2)CC1 | 98.5 | 108% (inactive) | 98.5% (inactive) | 77.1% (inactive) | 85.6% (inactive) | 30% (inactive) | 55.6 | 85.6 | -1.49% (inactive) | 14.8% (inactive) |
| O/N=C/c1ccc(OCC(O)COc2ccc(/C=N/O)cc2)cc1 | 89.5 | 112% (inactive) | 89.5% (inactive) | 75.9% (inactive) | 90.1% (inactive) | -1.19% (inactive) | 91.3 | 90.1 | -1.54% (inactive) | 4.83% (inactive) |
| CC(C(=O)N1CCCCC1)n1sc2ccccc2c1=O (stereo not given) | 119 | 102% (inactive) | 119% (inactive) | 88% (inactive) | 87.4% (inactive) | 3.18% (inactive) | 84.3 | 87.4 | -1.71% (inactive) | 11.4% (inactive) |
| Cc1cccc(Cn2c(=O)n(Cc3ccco3)c(=O)c3ccccc32)c1 | 87 | 97.5% (inactive) | 87% (inactive) | 100% (inactive) | 92.5% (inactive) | -9.65% (inactive) | 102 | 92.5 | -2.11% (inactive) | 1.15% (inactive) |
| CC1CCN(C(=O)CN2C(=O)C(C)(C)Oc3ccc(C(=O)NC4CCCC4)cc32)CC1 | 82 | 104% (inactive) | 82% (inactive) | 83.1% (inactive) | 93.4% (inactive) | 4.5% (inactive) | 88.9 | 93.4 | -5% (inactive) | -7.05% (inactive) |
| COc1ccc(C2CC(C(F)(F)F)n3ncc(C(=O)NCc4cccnc4)c3N2)cc1OC (stereo not given) | 86.5 | 93% (inactive) | 86.5% (inactive) | 94.2% (inactive) | 91.1% (inactive) | 11.6% (inactive) | 79.5 | 91.1 | -4.47% (inactive) | 2.33% (inactive) |
| CCOC(=O)c1cccc(NC(=O)CSc2nc3ccccc3c(=O)n2CC)c1 | 87 | 79% (inactive) | 87% (inactive) | 65% (inactive) | 71.1% (inactive) | 4.1% (inactive) | 67 | 71.1 | -3.95% (inactive) | 0.48% (inactive) |
| CCCc1nc(N2CCOCC2)c(C#N)c2c1CCCC2 | 81 | 86.5% (inactive) | 81% (inactive) | 81.5% (inactive) | 91.4% (inactive) | -0.135% (inactive) | 91.5 | 91.4 | -0.13% (inactive) | 6.77% (inactive) |
| OC(COc1ccc2ccccc2c1)CN1CCOCC1 (stereo not given) | 98.5 | 87% (inactive) | 98.5% (inactive) | 82.6% (inactive) | 81.5% (inactive) | -2.29% (inactive) | 83.8 | 81.5 | 1.56% (inactive) | 0.66% (inactive) |
| O=C(CSc1ncccn1)c1ccccc1Br | 120 | 93.5% (inactive) | 120% (inactive) | 116% (inactive) | 90.7% (inactive) | -4.21% (inactive) | 94.9 | 90.7 | -6.32% (inactive) | -1.64% (inactive) |
| CCOc1ccccc1NC(=O)N1C2CCCC1CC(NC(=O)C1CC1)C2 (stereo not given) | 102 | 95% (inactive) | 102% (inactive) | 107% (inactive) | 96.8% (inactive) | 6.77% (inactive) | 90 | 96.8 | -6% (inactive) | 2.58% (inactive) |

| Compound | viability [1] [%] | Her2 level [2] | viability [3] | viability [4] | viability [5] | differential viability (reversal) ([6]; H69AR cells + 2 uM doxorubicin) | viability [6, 9] [%] | viability [6, 10] [%] | inhibition [7] | inhibition [8] |
| --- | --- | --- | --- | --- | --- | --- | --- | --- | --- | --- |
| COC(=O)C(C)C1Sc2ccccc2NC1=O (stereo not given) | 121 | 100% (inactive) | 121% (inactive) | 119% (inactive) | 93.9% (inactive) | 12.1% (inactive) | 81.8 | 93.9 | -7.7% (inactive) | 2.83% (inactive) |
| CN(C)S(=O)(=O)Nc1ccc(Br)cc1F | 108 | 82.5% (inactive) | 108% (inactive) | 86.9% (inactive) | 102% (inactive) | 13.6% (inactive) | 88.5 | 102 | -5.2% (inactive) | -8.1% (inactive) |
| CCC1(NC(C)=O)CC2CC1CC2NC(C)=O (stereo not given) | 94.5 | 100% (inactive) | 94.5% (inactive) | 107% (inactive) | 100% (inactive) | 11% (inactive) | 89.1 | 100 | -3.2% (inactive) | -5.74% (inactive) |
| CCOC(=O)CSc1nnc(Cn2nnc(-c3ccccc3)n2)n1CC | 95.5 | 84% (inactive) | 95.5% (inactive) | 107% (inactive) | 90.7% (inactive) | -2.04% (inactive) | 92.7 | 90.7 | -7.2% (inactive) | -3.17% (inactive) |
| COCCn1nnnc1C(c1cccs1)N1CCN(c2cc(C)ccc2C)CC1 (stereo not given) | 107 | 84.5% (inactive) | 107% (inactive) | 84.8% (inactive) | 92.5% (inactive) | 2.44% (inactive) | 90.1 | 92.5 | 1.3% (inactive) | 1.27% (inactive) |
| COCCNC(=O)c1cc2c(-c3ccccc3F)nn(C)c2s1 | 109 | 74% (inactive) | 109% (inactive) | 60.9% (inactive) | 93.9% (inactive) | 24.6% (inactive) | 69.3 | 93.9 | -6.53% (inactive) | -2.42% (inactive) |
| Cc1cnc(C(=O)Nc2ccc(N3CCOCC3)cc2)cn1 | 95 | 87% (inactive) | 95% (inactive) | 116% (inactive) | 100% (inactive) | 11.7% (inactive) | 88.5 | 100 | -1.32% (inactive) | -1.45% (inactive) |
| N#CC1=C(SCC(=O)NC2CCCCC2)NC(=O)CC1c1ccco1 (stereo not given) | 113 | 98% (inactive) | 113% (inactive) | 74.8% (inactive) | 30.6% (active) | -52.5% (inactive) | 83.1 | 30.6 | -6.53% (inactive) | 0.97% (inactive) |
| CCOC(=O)N1CCN(C(=O)c2cccn3c(=O)c4sccc4nc23)CC1 | 89.5 | 93.5% (inactive) | 89.5% (inactive) | 106% (inactive) | 90.8% (inactive) | -12.8% (inactive) | 104 | 90.8 | 3.6% (inactive) | -0.33% (inactive) |
| Cc1cc(NC(=O)CSc2nccn2-c2ccc(F)cc2)no1 | 85.5 | 81.5% (inactive) | 85.5% (inactive) | 83.4% (inactive) | 104% (inactive) | 15.8% (inactive) | 88.4 | 104 | -2.99% (inactive) | -3.17% (inactive) |
| Cc1occc1-c1nnc(SCC(=O)NCC2CCCO2)n1C (stereo not given) | 86 | 96.5% (inactive) | 86% (inactive) | 92.2% (inactive) | 96.6% (inactive) | 2.64% (inactive) | 94 | 96.6 | -4.93% (inactive) | 18.7% (inactive) |
| Cc1ccc(-c2nc3ccccc3[nH]2)s1 | 74 | 95.5% (inactive) | 74% (inactive) | 59.8% (inactive) | 58.8% (inactive) | 4.25% (inactive) | 54.5 | 58.8 | 0.77% (inactive) | -9% (inactive) |
| CN(C)C(=O)c1ccc(COc2ccccc2Br)o1 | 110 | 84% (inactive) | 110% (inactive) | 88.5% (inactive) | 90.7% (inactive) | 13% (inactive) | 77.8 | 90.7 | -9.05% (inactive) | 0.48% (inactive) |
| CCn1c(C(=O)N2CCC(C(=O)NCc3ccc4c(c3)OCO4)CC2)cc2sccc21 | 89 | 77.5% (inactive) | 89% (inactive) | 96.7% (inactive) | 89.6% (inactive) | 4.37% (inactive) | 85.3 | 89.6 | -2.93% (inactive) | 1.64% (inactive) |
| COc1ccc(-c2nnc(SCC(=O)NC(=O)NCc3ccco3)o2)cc1 | 102 | 85.5% (inactive) | 102% (inactive) | 85.9% (inactive) | 86.8% (inactive) | -1.33% (inactive) | 88.1 | 86.8 | -0.65% (inactive) | -2.46% (inactive) |
| COCCSc1ccccc1C(=O)Nc1nncs1 | 88 | 102% (inactive) | 88% (inactive) | 96.2% (inactive) | 92.5% (inactive) | 3.37% (inactive) | 89.2 | 92.5 | -4.73% (inactive) | 2.22% (inactive) |
